ChEMBL document CHEMBL3627646, “Synthesis and biological activity of amino acid derivatives of avarone and its model compound” (Bioorg Med Chem, 2015)
pIC50: −log10 of the molar value. In brackets after ≈: the same amount, converted by molar mass. Activity calls are given as the source filed them. The rule behind the calls is not given here.

Experiments:
A549 = test: Cytotoxicity against human A549 cells assessed as cell survival after 72 hrs by MTT assay; format: functional, cell-based; settings: A549, 72 h
In short: (§1)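 Cells seeded (HeLa 2000, MDA-MB-453 3000, others 5000 per well), treated 24 h later (K562 after 2 h). Five double-diluted final concentrations, 200–12.5 μM, from 10 mM DMSO stocks, in RPMI-1640 with 10% FBS, pH 7.2, 72 h. MTT 4 h at 37 °C, SDS added, A570 read next day. Survival relative to medium control; IC50 from survival curves; triplicate; cisplatin positive control.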

HeLa [1] = test: Cell cycle arrest in human HeLa cells assessed as accumulation at sub-G1 phase at IC50 after 24 hrs using propidium iodide staining by cytofluorometric analysis; format: functional, cell-based
In short: (§2)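 Trypsinized, fixed in ice-cold 70% ethanol then held at −20 °C at least one week. Treated with RNase 100 µg/mL at 37 °C 30 min, stained with PI 40 µg/mL at least 30 min. Flow cytometry on ≥10,000 cells.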

HeLa [2] = test: Induction of apoptosis in human HeLa cells assessed as accumulation at sub-G1 phase after 24 hrs in presence of caspase-8 inhibitor Z-IETD-FMK using propidium iodide staining by flow cytometric analysis; format: functional, cell-based
Micrococcus luteus = test: Antibacterial activity against Micrococcus luteus ATCC 4698 after 24 hrs by microbroth double dilution method; format: functional; settings: ATCC 4698, 24 h
In short: (§3)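 Microbroth double dilution in Mueller Hinton broth; compound stock 10 mg/mL in DMSO serially halved across rows. Wells inoculated with 10 μL culture at 10^6 cells/mL, incubated 37 °C for 24 h. Amikacin row as positive control, DMSO row as negative control. MIC taken as lowest concentration inhibiting bacterial growth.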

Proteus hauseri = test: Antibacterial activity against Proteus hauseri ATCC 13315 after 24 hrs by microbroth double dilution method; format: functional; settings: ATCC 13315, 24 h; in short: as §3
Micrococcus flavus = test: Antibacterial activity against Micrococcus flavus ATCC 10240 after 24 hrs by microbroth double dilution method; format: functional; settings: ATCC 10240, 24 h; in short: as §3
Artemia salina = test: Cytotoxicity in Brine shrimp assessed as nauplii mortality after 24 hrs; format: organism-based; settings: in vivo
In short: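 Artemia salina eggs hatched in aerated tap water with dried yeast at 18–20 °C under illumination for 48 h, and freshly hatched nauplii were used. Compounds in DMSO (0.01–1 mg) were added to 950 µL artificial seawater containing 10–20 nauplii, with 5% final DMSO. After 24 h under illumination at room temperature, dead and surviving nauplii were counted and statistically analysed.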

HeLa [3] = test: Cell cycle arrest in human HeLa cells assessed as accumulation at sub-G1 phase at 2 time IC50 after 24 hrs using propidium iodide staining by cytofluorometric analysis; format: functional, cell-based; in short: as §2
Aspergillus brasiliensis = test: Antifungal activity against Aspergillus brasiliensis ATCC 16404 after 24 hrs by microbroth double dilution method; format: functional; settings: ATCC 16404, 24 h
HeLa [4] = test: Induction of apoptosis in human HeLa cells assessed as accumulation at sub-G1 phase after 24 hrs using propidium iodide staining by flow cytometric analysis; format: functional, cell-based
Bacillus subtilis = test: Antibacterial activity against Bacillus subtilis ATCC 6633 after 24 hrs by microbroth double dilution method; format: functional; settings: ATCC 6633, 24 h; in short: as §3
K562 = test: Cytotoxicity against human K562 cells assessed as cell survival after 72 hrs by MTT assay; format: functional, cell-based; settings: K562, 72 h; in short: as §1
Kocuria rhizophila = test: Antibacterial activity against Kocuria rhizophila ATCC 9341 after 24 hrs by microbroth double dilution method; format: functional; settings: ATCC 9341, 24 h; in short: as §3
Saccharomyces cerevisiae = test: Antifungal activity against Saccharomyces cerevisiae ATCC 9763 after 24 hrs by microbroth double dilution method; format: functional; settings: ATCC 9763, 24 h
HeLa [5] = test: Cytotoxicity against human HeLa cells assessed as cell survival after 72 hrs by MTT assay; format: functional, cell-based; in short: as §1
MDA-MB-453 = test: Cytotoxicity against human MDA-MB-453 cells assessed as cell survival after 72 hrs by MTT assay; format: functional, cell-based; settings: MDA-MB-453, 72 h; in short: as §1
HeLa [6] = test: Induction of apoptosis in human HeLa cells assessed as accumulation at sub-G1 phase after 24 hrs in presence of caspase-3 inhibitor Z-DEVD-FMK using propidium iodide staining by flow cytometric analysis; format: functional, cell-based
Candida albicans = test: Antifungal activity against Candida albicans ATCC 10231 after 24 hrs by microbroth double dilution method; format: functional; settings: ATCC 10231, 24 h
Staphylococcus aureus = test: Antibacterial activity against Staphylococcus aureus ATCC 6538 after 24 hrs by microbroth double dilution method; format: functional; settings: ATCC 6538, 24 h; in short: as §3
[7] = Cytotoxicity against human Fem-X cells assessed as cell survival after 72 hrs by MTT assay; format: functional, cell-based; in short: as §1
HeLa [8] = test: Cell cycle arrest in human HeLa cells assessed as reduction in G1 phase at IC50 after 24 hrs using propidium iodide staining by cytofluorometric analysis; format: functional, cell-based; in short: as §2
MRC5 [9] = test: Cytotoxicity against human MRC5 cells assessed as cell survival after 72 hrs by MTT assay; format: cell-based; settings: MRC5, 72 h; in short: as §1
HeLa [10] = test: Induction of apoptosis in human HeLa cells assessed as accumulation at sub-G1 phase after 24 hrs in presence of caspase-9 inhibitor Z-LEHD-FMK using propidium iodide staining by flow cytometric analysis; format: functional, cell-based
Escherichia coli = test: Antibacterial activity against Escherichia coli ATCC 25922 after 24 hrs by microbroth double dilution method; format: functional; settings: ATCC 25922, 24 h; in short: as §3
Clostridium sporogenes = test: Antibacterial activity against Clostridium sporogenes ATCC 19404 after 24 hrs by microbroth double dilution method; format: functional; settings: ATCC 19404, 24 h; in short: as §3
HeLa [11] = test: Cell cycle arrest in human HeLa cells assessed as reduction in G1 phase at 2 time IC50 after 24 hrs using propidium iodide staining by cytofluorometric analysis; format: functional, cell-based; in short: as §2
Pseudomonas aeruginosa = test: Antibacterial activity against Pseudomonas aeruginosa ATCC 9027 after 24 hrs by microbroth double dilution method; format: functional; settings: ATCC 9027, 24 h; in short: as §3
Salmonella enterica = test: Antibacterial activity against Salmonella enterica ATCC 13076 after 24 hrs by microbroth double dilution method; format: functional; settings: ATCC 13076, 24 h; in short: as §3
HeLa [12] = test: Cell cycle arrest in human HeLa cells assessed as accumulation at G2/M phase at IC50 after 24 hrs using propidium iodide staining by cytofluorometric analysis; format: functional, cell-based; in short: as §2
HeLa [13] = test: Cell cycle arrest in human HeLa cells assessed as accumulation at G2/M phase at 2 time IC50 after 24 hrs using propidium iodide staining by cytofluorometric analysis; format: functional, cell-based; in short: as §2
HeLa [14] = test: Cell cycle arrest in human HeLa cells assessed as accumulation at G2/M phase after 24 hrs using propidium iodide staining by cytofluorometric analysis; format: functional, cell-based; in short: as §2
HeLa [15] = test: Cell cycle arrest in human HeLa cells assessed as accumulation at sub-G1 phase after 24 hrs using propidium iodide staining by cytofluorometric analysis; format: functional, cell-based; in short: as §2
MRC5 [16] = test: Cytotoxicity against human MRC5 cells; format: cell-based

CC1=CCC[C@H]2[C@](C)(CC3=CC(=O)C=C(N[C@@H](CC(C)C)C(=O)O)C3=O)[C@@H](C)CC[C@]12C
pIC50 (A549): 4.71
Activity (HeLa [1]): Active
Activity (HeLa [2]): inactive
MIC (Micrococcus luteus): 11.1 µM (≈ 4.9 µg/mL)
MIC (Proteus hauseri): 44.2 µM (≈ 19.5 µg/mL)
MIC (Micrococcus flavus): 88.3 µM (≈ 39 µg/mL)
LC50 (Artemia salina): 117 ppm
Activity (HeLa [3]): Active
MIC (Aspergillus brasiliensis): 1410 µM (≈ 624 µg/mL)
Activity (HeLa [4]): Active
MIC (Bacillus subtilis): 88.3 µM (≈ 39 µg/mL)
pIC50 (K562): 4.95
MIC (Kocuria rhizophila): 709 µM (≈ 313 µg/mL)
MIC (Saccharomyces cerevisiae): 176 µM (≈ 77.9 µg/mL)
pIC50 (HeLa [5]): 5.11
pIC50 (MDA-MB-453): 4.96
Activity (HeLa [6]): inactive
MIC (Candida albicans): < 5.54 µM
MIC (Staphylococcus aureus): 5.55 µM (≈ 2.45 µg/mL)
pIC50 [7]: 4.96
Activity (HeLa [8]): Active
pIC50 (MRC5 [9]): 4.13
Activity (HeLa [10]): inactive
MIC (Escherichia coli): 5.55 µM (≈ 2.45 µg/mL)
MIC (Clostridium sporogenes): 44.2 µM (≈ 19.5 µg/mL)
Activity (HeLa [11]): Active
MIC (Pseudomonas aeruginosa): 88.3 µM (≈ 39 µg/mL)
MIC (Salmonella enterica): 88.3 µM (≈ 39 µg/mL)

CC1=CCC[C@H]2[C@](C)(CC3=CC(=O)C=C(NCCC(=O)O)C3=O)[C@@H](C)CC[C@]12C
pIC50 (A549): 4.57
Activity (HeLa [2]): inactive
MIC (Micrococcus luteus): 48.8 µM (≈ 19.5 µg/mL)
MIC (Proteus hauseri): 393 µM (≈ 157 µg/mL)
Activity (HeLa [12]): Active
MIC (Micrococcus flavus): 783 µM (≈ 313 µg/mL)
LC50 (Artemia salina): 84.3 ppm
MIC (Aspergillus brasiliensis): 782 µM (≈ 313 µg/mL)
Activity (HeLa [4]): Active
MIC (Bacillus subtilis): 393 µM (≈ 157 µg/mL)
pIC50 (K562): 4.81
MIC (Kocuria rhizophila): 393 µM (≈ 157 µg/mL)
MIC (Saccharomyces cerevisiae): 12.2 µM (≈ 4.89 µg/mL)
pIC50 (HeLa [5]): 5.05
pIC50 (MDA-MB-453): 5.48
Activity (HeLa [6]): inactive
MIC (Candida albicans): 195 µM (≈ 77.9 µg/mL)
MIC (Staphylococcus aureus): 24.5 µM (≈ 9.8 µg/mL)
pIC50 [7]: 4.69
pIC50 (MRC5 [9]): 4.09
Activity (HeLa [10]): inactive
MIC (Escherichia coli): 48.8 µM (≈ 19.5 µg/mL)
MIC (Clostridium sporogenes): 393 µM (≈ 157 µg/mL)
MIC (Pseudomonas aeruginosa): 783 µM (≈ 313 µg/mL)
MIC (Salmonella enterica): 783 µM (≈ 313 µg/mL)
Activity (HeLa [13]): Active

CSCC[C@H](NC1=CC(=O)C=C(C[C@]2(C)[C@@H](C)CC[C@]3(C)C(C)=CCC[C@@H]23)C1=O)C(=O)O
pIC50 (A549): 4.33
MIC (Micrococcus luteus): 42.4 µM (≈ 19.5 µg/mL)
MIC (Proteus hauseri): 341 µM (≈ 157 µg/mL)
Activity (HeLa [12]): Active
MIC (Micrococcus flavus): 170 µM (≈ 77.9 µg/mL)
LC50 (Artemia salina): 147.7 ppm
MIC (Aspergillus brasiliensis): 341 µM (≈ 157 µg/mL)
MIC (Bacillus subtilis): 170 µM (≈ 77.9 µg/mL)
pIC50 (K562): 4.87
MIC (Kocuria rhizophila): 1360 µM (≈ 625 µg/mL)
MIC (Saccharomyces cerevisiae): 87.8 µM (≈ 40.3 µg/mL)
pIC50 (HeLa [5]): 4.86
pIC50 (MDA-MB-453): 4.59
MIC (Candida albicans): < 2.67 µM
MIC (Staphylococcus aureus): 42.4 µM (≈ 19.5 µg/mL)
pIC50 [7]: 4.71
pIC50 (MRC5 [9]): < 3.70
MIC (Escherichia coli): 42.4 µM (≈ 19.5 µg/mL)
MIC (Clostridium sporogenes): 170 µM (≈ 77.9 µg/mL)
MIC (Pseudomonas aeruginosa): 170 µM (≈ 77.9 µg/mL)
MIC (Salmonella enterica): 170 µM (≈ 77.9 µg/mL)
Activity (HeLa [13]): Active

CC1=CCC[C@H]2[C@](C)(CC3=CC(=O)C=C(N[C@@H](C(=O)O)C(C)C)C3=O)[C@@H](C)CC[C@]12C
pIC50 (A549): 4.62
Activity (HeLa [1]): Active
MIC (Micrococcus luteus): 22.9 µM (≈ 9.81 µg/mL)
MIC (Proteus hauseri): 183 µM (≈ 78.1 µg/mL)
Activity (HeLa [14]): Dose-dependent effect
Activity (HeLa [12]): Active
MIC (Micrococcus flavus): 91.3 µM (≈ 39.1 µg/mL)
LC50 (Artemia salina): 50.5 ppm
Activity (HeLa [3]): Active
MIC (Aspergillus brasiliensis): 164 µM (≈ 70.2 µg/mL)
MIC (Bacillus subtilis): 91.3 µM (≈ 39.1 µg/mL)
pIC50 (K562): 5.11
MIC (Kocuria rhizophila): 1460 µM (≈ 626 µg/mL)
MIC (Saccharomyces cerevisiae): 368 µM (≈ 157 µg/mL)
pIC50 (HeLa [5]): 4.96
pIC50 (MDA-MB-453): 5.10
MIC (Candida albicans): < 2.88 µM
Activity (HeLa [15]): Dose-dependent effect
MIC (Staphylococcus aureus): 22.9 µM (≈ 9.81 µg/mL)
pIC50 [7]: 4.94
Activity (HeLa [8]): Active
pIC50 (MRC5 [9]): 4.07
MIC (Escherichia coli): 22.9 µM (≈ 9.81 µg/mL)
MIC (Clostridium sporogenes): 91.3 µM (≈ 39.1 µg/mL)
Activity (HeLa [11]): Active
MIC (Pseudomonas aeruginosa): 91.3 µM (≈ 39.1 µg/mL)
MIC (Salmonella enterica): 183 µM (≈ 78.1 µg/mL)
Activity (HeLa [13]): Active

CC1=CCC[C@H]2[C@](C)(CC3=CC(=O)C(N[C@@H](CC(C)C)C(=O)O)=CC3=O)[C@@H](C)CC[C@]12C
pIC50 (MRC5 [16]): < 4.00
